Experimental data from ChEMBL document CHEMBL1151815, “Amides and benzenoids from Zanthoxylum ailanthoides with inhibitory activity on superoxide generation and elastase release by neutrophils” (J Nat Prod, 2009).
Values after ≈ are worked out from the molar mass of the structure shown.

Columns and labels:
Conditions in all cases: Neutrophil
[1] = Antiinflammatory activity against human neutrophils assessed as inhibition of fMLP/CB-induced elastase release; format: functional, cell-based
Method in brief: (§1)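 Human neutrophils from healthy adult volunteers' venous blood, isolated by dextran sedimentation, Ficoll Hypaque gradient and hypotonic erythrocyte lysis, held in Ca2+-free HBSS pH 7.4 at 4 °C. Cells (6 × 10^5/mL) with MeO-Suc-Ala-Ala-Pro-Val-p-nitroanilide (100 µM) equilibrated 2 min at 37 °C, compound 5 min, then fMLP (100 nM)/cytochalasin B (0.5 µg/mL). A405 monitored continuously; n = 4, mean ± SEM.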

[2] = Antiinflammatory activity against human neutrophils assessed as inhibition of fMLP/CB-induced superoxide anion generation; format: functional, cell-based
Method in brief: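 Neutrophils (6 × 10^5/mL, dextran/Ficoll-isolated from healthy adults) with 0.5 mg/mL ferricytochrome c and 1 mM Ca2+, 2 min at 37 °C, compound or DMSO 5 min, cytochalasin B (1 µg/mL) 3 min, then fMLP 100 nM 10 min. SOD-inhibitable (100 U/mL) cytochrome c reduction at 550 nm, extinction coefficient 21.1/mM/10 mm; n = 4, mean ± SEM.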

[3] = Antiinflammatory activity against human neutrophils assessed as inhibition of fMLP/CB-induced elastase release at 10 ug/ml; format: functional; method in brief: as §1

| SMILES | IC50 [1] | IC50 [2] | inhibition at 10 µg/mL [3] |
| --- | --- | --- | --- |
| COc1ccc(CCN(C)C(=O)c2ccccc2)cc1 | 7.48 µg/mL (≈ 27.8 µM) | 8.49 µg/mL (≈ 31.5 µM) |  |
| CC(=O)/C=C/C=C/C(=O)NCC(C)C | 6.2 µg/mL (≈ 31.8 µM) | 4.2 µg/mL (≈ 21.5 µM) |  |
| COc1ccc(CCN(C)C(=O)/C=C/c2ccc(O)cc2)cc1 [AILANTHAMIDE] | 4.23 µg/mL (≈ 13.6 µM) | 3.71 µg/mL (≈ 11.9 µM) |  |
| COc1c(O)ccc2c1cnc1c3cc4c(cc3ccc21)OCO4 [DECARINE] | 1.94 µg/mL (≈ 6.08 µM) | 1.29 µg/mL (≈ 4.04 µM) |  |
| c1ccc2c(c1)[I+]c1ccccc1-2 [DIPHENYLENEIODONIUM] |  | 0.54 µg/mL |  |
| COc1cc(C(=O)C(CO)c2ccc(O)c(OC)c2)ccc1O (configuration not stated) [EVOFOLIN B] | 6.15 µg/mL (≈ 19.3 µM) | 5.34 µg/mL (≈ 16.8 µM) |  |
| COc1c2ccoc2nc2c(OC)cccc12 [GAMMA-FAGARINE] |  | 7.17 µg/mL (≈ 31.3 µM) | 19.1% |
| O=C1OC[C@H](Cc2ccc3c(c2)OCO3)[C@H]1Cc1ccc2c(c1)OCO2 [HINOKININ] |  | 0.6 µg/mL (≈ 1.69 µM) | 24.7% |
| O=S(=O)(F)Cc1ccccc1 [PHENYLMETHYLSULFONYLFLUORIDE] | 35.2 µg/mL (≈ 202 µM) |  |  |
| COc1cc2ccc(=O)oc2cc1OC [SCOPARONE] |  | 8.25 µg/mL (≈ 40 µM) | 43.1% |
| c1cc2c(cc1[C@H]1OC[C@H]3[C@@H]1CO[C@@H]3c1ccc3c(c1)OCO3)OCO2 [SESAMIN] | 1.38 µg/mL (≈ 3.89 µM) | 4.3 µg/mL (≈ 12.1 µM) |  |
| CC1(C)C=Cc2cc3ccc(=O)oc3cc2O1 [XANTHYLETIN] | 5.53 µg/mL (≈ 24.2 µM) | 4.1 µg/mL (≈ 18 µM) |  |
